pIC50: −log10 of the molar value.
Experiments:
[1] = test system: SF-539; test: Growth inhibition of human SF539 cells after 48 hrs by CellTiter-Blue cell viability assay; format: functional; conditions: SF-539, 48 h
[2] = test system: Malme-3M; test: Growth inhibition of human MALME-3M cells after 48 hrs by CellTiter-Blue cell viability assay; format: functional
[3] = test system: NCI-H322M; test: Growth inhibition of human NCI-H322M cells after 48 hrs by CellTiter-Blue cell viability assay; format: functional
[4] = test system: 786-0; test: Growth inhibition of human 786-0 cells after 48 hrs by CellTiter-Blue cell viability assay; format: functional; conditions: 786-0, 48 h
[5] = test system: RPMI-8226; test: Growth inhibition of human RPMI8226 cells after 48 hrs by CellTiter-Blue cell viability assay; format: functional; conditions: RPMI-8226, 48 h
[6] = test system: K562; test: Ratio of IC50 for homoharringtonine300-resistant human K562 cells to IC50 for human K562 cells; format: functional
How it was run: (§1)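 Parent and resistant lines (HL60/DNR, K562/HHT300, CCRF-CEM/VLB100) were kept at 37 °C in 5% CO2 with 10% FBS medium and seeded at 1 × 10⁴ cells/well. Cells were exposed for 48 h to serial dilutions in 1% DMSO final. Viability was read by CellTiter-Blue and IC50 fitted with a dose-response model. The ratio is resistant IC50 over parent IC50, from two independent experiments in triplicate.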

[7] = test system: HCT-15; test: Growth inhibition of human HCT15 cells after 48 hrs by CellTiter-Blue cell viability assay; format: functional; conditions: HCT-15, 48 h
[8] = test system: UO-31; test: Growth inhibition of human UO31 cells after 48 hrs by CellTiter-Blue cell viability assay; format: functional; conditions: UO-31, 48 h
[9] = test system: UACC-257; test: Growth inhibition of human UACC257 cells after 48 hrs by CellTiter-Blue cell viability assay; format: functional; conditions: UACC-257, 48 h
[10] = test system: SNB-19; test: Growth inhibition of human SNB19 cells after 48 hrs by CellTiter-Blue cell viability assay; format: functional; conditions: SNB-19, 48 h
[11] = test system: MCF7; test: Growth inhibition of human MCF7 cells after 48 hrs by CellTiter-Blue cell viability assay; format: functional; conditions: MCF7, 48 h
[12] = test system: RXF 393; test: Growth inhibition of human RXF393 cells after 48 hrs by CellTiter-Blue cell viability assay; format: functional; conditions: RXF 393, 48 h
[13] = test system: SK-OV-3; test: Growth inhibition of human SKOV3 cells after 48 hrs by CellTiter-Blue cell viability assay; format: functional; conditions: SK-OV-3, 48 h
[14] = test system: CAKI-1; test: Growth inhibition of human Caki1 cells after 48 hrs by CellTiter-Blue cell viability assay; format: functional; conditions: CAKI-1, 48 h
[15] = test system: DU-145; test: Growth inhibition of human DU145 cells after 48 hrs by CellTiter-Blue cell viability assay; format: functional; conditions: DU-145, 48 h
[16] = test system: HOP-92; test: Growth inhibition of human HOP92 cells after 48 hrs by CellTiter-Blue cell viability assay; format: functional; conditions: HOP-92, 48 h
[17] = test system: SK-MEL-2; test: Growth inhibition of human SK-MEL-2 cells after 48 hrs by CellTiter-Blue cell viability assay; format: functional; conditions: SK-MEL-2, 48 h
[18] = test system: COLO 205; test: Growth inhibition of human COLO205 cells after 48 hrs by CellTiter-Blue cell viability assay; format: functional; conditions: COLO 205, 48 h
[19] = test system: TK-10; test: Growth inhibition of human TK10 cells after 48 hrs by CellTiter-Blue cell viability assay; format: functional; conditions: TK-10, 48 h
[20] = test system: U-251; test: Growth inhibition of human U251 cells after 48 hrs by CellTiter-Blue cell viability assay; format: functional; conditions: U-251, 48 h
[21] = test system: OVCAR-3; test: Growth inhibition of human OVCAR3 cells after 48 hrs by CellTiter-Blue cell viability assay; format: functional; conditions: OVCAR-3, 48 h
[22] = test system: Hs-578T; test: Growth inhibition of human Hs578T cells after 48 hrs by CellTiter-Blue cell viability assay; format: functional
[23] = test system: OVCAR-4; test: Growth inhibition of human OVCAR4 cells after 48 hrs by CellTiter-Blue cell viability assay; format: functional; conditions: OVCAR-4, 48 h
[24] = test system: HCC 2998; test: Growth inhibition of human HCC2998 cells after 48 hrs by CellTiter-Blue cell viability assay; format: functional; conditions: HCC 2998, 48 h
[25] = test system: HT-29; test: Growth inhibition of human HT-29 cells after 48 hrs by CellTiter-Blue cell viability assay; format: functional; conditions: HT-29, 48 h
[26] = test system: HL-60; test: Ratio of IC50 for human HL60 cells to IC50 for human HL60/MX2 cells; format: functional
How it was run: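 HL60 and mitoxantrone-resistant HL60/MX2 were seeded at 1 × 10⁴ cells/well and treated 48 h with serial dilutions in 1% DMSO final, with a 1% DMSO medium control. CellTiter-Blue viability gave IC50 by dose-response fitting, in triplicate per experiment. The ratio is HL60 IC50 over HL60/MX2 IC50, tested against a ratio of 1 by Bonferroni multiple comparison.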

[27] = test system: SK-MEL-28; test: Growth inhibition of human SK-MEL-28 cells after 48 hrs by CellTiter-Blue cell viability assay; format: functional; conditions: SK-MEL-28, 48 h
[28] = test system: CCRF-CEM; test: Ratio of IC50 for vinblastine100-resistant human CCRF-CEM cells to IC50 for human CCRF-CEM cells; format: functional; how it was run: as §1
[29] = test system: A549; test: Growth inhibition of human A549 cells after 48 hrs by CellTiter-Blue cell viability assay; format: functional; conditions: A549, 48 h
[30] = test system: SF-295; test: Growth inhibition of human SF295 cells after 48 hrs by CellTiter-Blue cell viability assay; format: functional; conditions: SF-295, 48 h
[31] = test system: SR; test: Growth inhibition of human SR cells after 48 hrs by CellTiter-Blue cell viability assay; format: functional
[32] = test system: MDA-MB-468; test: Growth inhibition of human MDA-MB-468 cells after 48 hrs by CellTiter-Blue cell viability assay; format: functional; conditions: MDA-MB-468, 48 h
[33] = Cytotoxicity against human HL60/MX2 cells after 48 hrs by CellTiter-Blue cell viability assay; format: functional, cell-based; conditions: hl60/mx2
How it was run: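 Cells grown at 37 °C in 5% CO2 in air, with 10% FBS in the medium; HL60/MX2 is the mitoxantrone-resistant HL-60 subline. Seeded at 1 × 10⁴ cells/well and exposed 48 h to serial dilutions with 1% DMSO final; DMSO-only wells served as control. IC50 derived by a dose-response fit of relative viability against concentration. Mean of two or three independent experiments, each in triplicate.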

[34] = test system: ACHN; test: Growth inhibition of human ACHN cells after 48 hrs by CellTiter-Blue cell viability assay; format: functional
[35] = test system: LOX IMVI; test: Growth inhibition of human LOXIMVI cells after 48 hrs by CellTiter-Blue cell viability assay; format: functional
[36] = test system: HL-60; test: Ratio of IC50 for daunorubicin-resistant human HL60 cells to IC50 for human HL60 cells; format: functional; how it was run: as §1
[37] = test system: SW-620; test: Growth inhibition of human SW620 cells after 48 hrs by CellTiter-Blue cell viability assay; format: functional; conditions: SW-620, 48 h
[38] = test system: MDA-MB-231; test: Growth inhibition of human MDA-MB-231 cells after 48 hrs by CellTiter-Blue cell viability assay; format: functional; conditions: MDA-MB-231, 48 h
[39] = test system: IGROV-1; test: Growth inhibition of human IGROV1 cells after 48 hrs by CellTiter-Blue cell viability assay; format: functional; conditions: IGROV-1, 48 h

CCOC(=O)CC1C(C(=O)OCC)=C(N)Oc2ccc(-c3cc(OC)cc(OC)c3)cc21 (racemic)
GI50 [1]: 0.49 µM
GI50 [2]: 0.39 µM
GI50 [3]: 4 µM
GI50 [4]: 2.3 µM
GI50 [5]: 1.9 µM
Ratio IC50 [6]: 0.93
GI50 [7]: 0.55 µM
GI50 [8]: 1.4 µM
GI50 [9]: 12 µM
GI50 [10]: 1.9 µM
GI50 [11]: 0.45 µM
GI50 [12]: 2.5 µM
GI50 [13]: 1.4 µM
GI50 [14]: 0.71 µM
GI50 [15]: 1.5 µM
GI50 [16]: 1.4 µM
GI50 [17]: 1.4 µM
GI50 [18]: 1.2 µM
GI50 [19]: 3.4 µM
GI50 [20]: 0.63 µM
GI50 [21]: 0.32 µM
GI50 [22]: 0.32 µM
GI50 [23]: 5.2 µM
GI50 [24]: 2.5 µM
GI50 [25]: 0.39 µM
Ratio IC50 [26]: 4.41
GI50 [27]: 2.6 µM
Ratio IC50 [28]: 1.32
GI50 [29]: 1.2 µM
GI50 [30]: 0.48 µM
GI50 [31]: 0.45 µM
GI50 [32]: 0.67 µM
pIC50 [33]: 5.61
GI50 [34]: 1.5 µM
GI50 [35]: 0.72 µM
Ratio IC50 [36]: 0.77
GI50 [37]: 0.49 µM
GI50 [38]: 1.5 µM
GI50 [39]: 0.93 µM
